In ChEMBL document CHEMBL1122839, “Synthesis and antidiarrheal activity of N-(aminoiminomethyl)-1H-pyrrole-1-acetamides related to guanfacine” (1985):
Values joined by “and” are separate entries in the source; they are usually repeats but may differ in a detail not shown here. Equal values may be shown once. Active and inactive are the calls of the source. The calls are words filed in the database; no cut-off is given here.

Assays:
Rattus norvegicus [1] = test: Percent inhibition of caster oil induced diarrhea in rats at a dose of 30 mg/kg peroral administration after 6 hours; NS=Not significant; format: functional, organism-based; set-up: dose 30 mg/kg
Rattus norvegicus [2] = test: Percent inhibition of caster oil induced diarrhea in rats at a dose of 30 mg/kg peroral administration after 2 hours; NS=Not significant; format: functional, organism-based; set-up: dose 30 mg/kg
Rattus norvegicus [3] = test: Percent inhibition of caster oil induced diarrhea in rats at a dose of 3 mg/kg peroral administration after 6 hr; NS=Not significant; format: functional, organism-based; set-up: dose 3 mg/kg
Rattus norvegicus [4] = test: Percent inhibition of caster oil induced diarrhea in rats at a dose of 1 mg/kg peroral administration after 2 hours; NS=Not significant; format: functional, organism-based; set-up: dose 1 mg/kg
Rattus norvegicus [5] = test: Percent inhibition of caster oil induced diarrhea in rats at a dose of 1 mg/kg peroral administration after 6 hr; NS=Not significant; format: functional, organism-based; set-up: dose 1 mg/kg
Rattus norvegicus [6] = test: Percent inhibition of caster oil induced diarrhea in rats at a dose of 30 mg/kg peroral administration after 2 hours; format: functional; settings: route oral
Rattus norvegicus [7] = test: Percent inhibition of caster oil induced diarrhea in rats after 2 hours at 1 mg/kg of dose after peroral administration; NS=Not significant; format: functional, organism-based; set-up: dose 1 mg/kg
Rattus norvegicus [8] = test: Percent inhibition of caster oil induced diarrhea in rats at a dose of 10 mg/kg peroral administration after 6 hours; format: functional; settings: for inhibition in vivo at 10 mg/kg: Rattus norvegicus, 6 h; for Inhibition: 10 mg/kg
Rattus norvegicus [9] = test: Percent inhibition of caster oil induced diarrhea in rats at a dose of 10 mg/kg peroral administration after 2 hours; format: functional; settings: route oral
Rattus norvegicus [10] = test: Cardiovascular activity in normotensive rats after oral administration of 30 mg/kg after 1 hr; format: functional
In short: (§1)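 Female normotensive rats with left carotid artery cannulae implanted under anaesthesia; dosed orally the next day in 0.5% hydroxymethylcellulose/0.9% saline (10 mL/kg) or vehicle alone. Systolic blood pressure taken by pressure transducer before dosing and at 1, 2, 4, 6 h; heart rate from tachometer triggered by pressure signal. Mean values; significance versus predose.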

Rattus norvegicus [11] = test: Cardiovascular activity in normotensive rats after oral administration of 30 mg/kg after 6 hr; format: functional
In short: (§2)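 Female normotensive rats with left carotid artery cannulae placed under anaesthesia. The next day they received the test substance orally in 0.5% hydroxymethylcellulose/0.9% saline (10 mL/kg), or vehicle alone. Systolic blood pressure was measured from the cannula, and heart rate from the pressure-triggered tachometer, predose and at 1, 2, 4 and 6 h. Values are means; significance was judged against predose values.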

Rattus norvegicus [12] = test: Percent inhibition of caster oil induced diarrhea in rats after 6 hours at 3 mg/kg of dose after peroral administration; NS=Not significant; format: functional, organism-based; set-up: dose 3 mg/kg
Rattus norvegicus [13] = test: Percent inhibition of caster oil induced diarrhea in rats after 6 hours at 1 mg/kg of dose after peroral administration; NS=Not significant; format: functional, organism-based; set-up: dose 1 mg/kg
Rattus norvegicus [14] = test: Cardiovascular activity in normotensive rats after oral administration of 30 mg/kg after 2 hr; format: functional; in short: as §2
Rattus norvegicus [15] = test: Cardiovascular activity in normotensive rats after oral administration of 30 mg/kg after 4 hr; format: functional; in short: as §2
Rattus norvegicus [16] = test: Percent inhibition of caster oil induced diarrhea in rats at a dose of 30 mg/kg peroral administration after 6 hours; format: functional; settings: for inhibition in vivo at 30 mg/kg: Rattus norvegicus, 6 h
Rattus norvegicus [17] = test: Percent inhibition of caster oil induced diarrhea in rats after 2 hours at 3 mg/kg of dose after peroral administration; format: functional; settings: route oral
Rattus norvegicus [18] = test: Cardiovascular activity in normotensive rats at a dose of 30 mg/kg oral administration after 6 hr; format: functional; in short: as §2
Rattus norvegicus [19] = test: Cardiovascular activity in normotensive rats at a dose of 30 mg/kg oral administration after 4 hr; format: functional; in short: as §2
Rattus norvegicus [20] = test: Cardiovascular activity in normotensive rats at a dose of 30 mg/kg oral administration after 1 hr; format: functional; in short: as §2
Rattus norvegicus [21] = test: Cardiovascular activity in normotensive rats at a dose of 30 mg/kg oral administration after 2 hr; format: functional; in short: as §2
Rattus norvegicus [22] = test: Percent inhibition of caster oil induced diarrhea in rats at a dose of 3 mg/kg peroral administration after 2 hours; format: functional; settings: route oral
Rattus norvegicus [23] = test: Percent inhibition of caster oil induced diarrhea in rats at a dose of 1 mg/kg peroral administration after 2 hours; format: functional; settings: route oral
Rattus norvegicus [24] = test: The compound was tested for cardiovascular activity in normotensive rats after oral administration of 30 mg/kg after 1 hr; format: functional, Heart; in short: as §2
Rattus norvegicus [25] = test: Cardiovascular activity in normotensive rats after oral administration of 30 mg/kg aof the compound after 1 hr; format: functional; in short: as §1
Rattus norvegicus [26] = test: Percent inhibition of caster oil induced diarrhea in rats at a dose of 3 mg/kg peroral administration after 6 hr; format: functional; settings: route oral
In short: (§3)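 Male rats housed singly on wide-mesh grids, food-deprived overnight, water free; groups of six dosed orally in 0.3% hydroxymethylcellulose/0.9% saline (10 mL/kg) or vehicle. Castor oil 1 mL orally 1 h later. Feces collected on preweighed papers and weighed at 2 and 6 h after castor oil; output expressed as percentage of vehicle group.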

Rattus norvegicus [27] = test: Percent inhibition of caster oil induced diarrhea in rats at a dose of 3 mg/kg peroral administration after 2 hr; format: functional; settings: route oral; in short: as §3
Rattus norvegicus [28] = test: Percent inhibition of caster oil induced diarrhea in rats at a dose of 3 mg/kg peroral administration after 6 hours; NS=Not significant; format: functional, organism-based; set-up: dose 3 mg/kg
Rattus norvegicus [29] = test: Percent inhibition of caster oil induced diarrhea in rats at a dose of 1 mg/kg peroral administration after 6 hours; NS=Not significant; format: functional, organism-based; set-up: dose 1 mg/kg
Rattus norvegicus [30] = test: Percent inhibition of caster oil induced diarrhea in rats at a dose of 1 mg/kg peroral administration after 2 hr; format: functional; settings: route oral
Rattus norvegicus [31] = test: Percent inhibition of caster oil induced diarrhea in rats at a dose of 1 mg/kg peroral administration after 6 hr; format: functional; settings: route oral

## CC1CC[C@@H](C)N1CC(=O)N=C(N)N (stereo partly specified)
Rattus norvegicus [1]
  inhibition: inactive
Rattus norvegicus [2]
  inhibition: inactive

## CC1C=C[C@@H](C)N1CC(=O)N=C(N)N (stereo in doubt; 10)
Rattus norvegicus [3]
  inhibition: inactive
Rattus norvegicus [4]
  inhibition: inactive
Rattus norvegicus [5]
  inhibition: inactive

## CC1C=C[C@@H](C)N1C(=O)C(=O)N=C(N)N (stereo partly specified)
Rattus norvegicus [1]
  inhibition: inactive
Rattus norvegicus [2]
  inhibition: inactive

## CC1C=C[C@@H](C)N1CC(=O)NC1=NCCN1 (stereo partly specified)
Rattus norvegicus [1]
  inhibition: inactive
Rattus norvegicus [6]
  inhibition in vivo at 30 mg/kg: 35%

## CC1C=C[C@@H](C)N1CCC(=O)N=C(N)N (stereo partly specified)
Rattus norvegicus [1]
  inhibition: inactive
Rattus norvegicus [2]
  inhibition: inactive

## C/N=C(\N)NC(=O)CN1C(C)C=C[C@H]1C (stereo partly specified)
Rattus norvegicus [1]
  inhibition: inactive
Rattus norvegicus [6]
  inhibition in vivo at 30 mg/kg: 88%

## CC1C=C[C@@H](C)N1C(C)C(=O)N=C(N)N (stereo partly specified)
Rattus norvegicus [1]
  inhibition: inactive
Rattus norvegicus [2]
  inhibition: inactive

## CNC(=N)NC(=O)Nc1c(C)cccc1C [LIDAMIDINE]
Rattus norvegicus [7]
  inhibition: inactive
Rattus norvegicus [8]; po
  inhibition in vivo at 10 mg/kg: 68%
Rattus norvegicus [9]
  inhibition in vivo at 10 mg/kg: 100%
Rattus norvegicus [10]
  Heart rate: 263 beats min-1
  Systolic blood pressure: 123 mmHg
Rattus norvegicus [11]
  Heart rate: 298 beats min-1
  Systolic blood pressure: 131 mmHg
Rattus norvegicus [6]
  inhibition in vivo at 30 mg/kg: 100%
Rattus norvegicus [12]
  inhibition: inactive
Rattus norvegicus [13]
  inhibition: inactive
Rattus norvegicus [14]
  Heart rate: 241 beats min-1
  Systolic blood pressure: 132 mmHg
Rattus norvegicus [15]
  Heart rate: 261 beats min-1
  Systolic blood pressure: 126 mmHg
Rattus norvegicus [16]; po
  inhibition in vivo at 30 mg/kg: 100%
Rattus norvegicus [17]
  inhibition in vivo at 3 mg/kg: 100%

## Cc1ccc(C)n1CC(=O)N=C(N)N.Cl
Rattus norvegicus [8]; route oral
  Inhibition: 75% and 97%
Rattus norvegicus [18]
  Heart rate: 242 beats min-1
Rattus norvegicus [19]
  Heart rate: 218 beats min-1
Rattus norvegicus [9]
  inhibition in vivo at 10 mg/kg: 100%
Rattus norvegicus [10]
  Systolic blood pressure: 193 mmHg
Rattus norvegicus [11]
  Systolic blood pressure: 138 mmHg
Rattus norvegicus [6]
  inhibition in vivo at 30 mg/kg: 96%
Rattus norvegicus [20]
  Heart rate: 175 beats min-1
Rattus norvegicus [14]
  Systolic blood pressure: 159 mmHg
Rattus norvegicus [15]
  Systolic blood pressure: 163 mmHg
Rattus norvegicus [16]; po
  inhibition in vivo at 30 mg/kg: 96%
Rattus norvegicus [21]
  Heart rate: 218 beats min-1

## CC1C=C[C@@H](C)N1CC(=O)N=C(N)N.Cl.Cl (stereo in doubt; 2)
Rattus norvegicus [8]; route oral
  Inhibition: 86%
Rattus norvegicus [9]
  inhibition in vivo at 10 mg/kg: 100%
Rattus norvegicus [10]
  Systolic blood pressure: 133 mmHg
Rattus norvegicus [11]
  Heart rate: 443 beats min-1
  Systolic blood pressure: 134 mmHg
Rattus norvegicus [6]
  inhibition in vivo at 30 mg/kg: 100%
Rattus norvegicus [22]
  inhibition in vivo at 3 mg/kg: 100%
Rattus norvegicus [14]
  Heart rate: 373 beats min-1
  Systolic blood pressure: 137 mmHg
Rattus norvegicus [15]
  Heart rate: 418 beats min-1
  Systolic blood pressure: 133 mmHg
Rattus norvegicus [23]
  inhibition in vivo at 1 mg/kg: 92%
Rattus norvegicus [16]; po
  inhibition in vivo at 30 mg/kg: 99%
Rattus norvegicus [24]
  Heart rate: 395 beats min-1

## CC1C=C[C@@H](C)N1CC(=O)N=C(N)N.Cl.Cl (stereo in doubt; 10)
Rattus norvegicus [8]; route oral
  Inhibition: 52%
Rattus norvegicus [22]
  inhibition in vivo at 3 mg/kg: 100%

## CN(C)C(=O)C(CCN1CCC(O)(c2ccc(Cl)cc2)CC1)(c1ccccc1)c1ccccc1 [LOPERAMIDE]
Rattus norvegicus [8]; route oral
  inhibition in vivo at 10 mg/kg: 99%
Rattus norvegicus [9]
  inhibition in vivo at 10 mg/kg: 100%
Rattus norvegicus [10]
  Heart rate: 278 beats min-1
Rattus norvegicus [11]
  Heart rate: 360 beats min-1
  Systolic blood pressure: 125 mmHg
Rattus norvegicus [25]
  Systolic blood pressure: 119 mmHg
Rattus norvegicus [6]
  inhibition in vivo at 30 mg/kg: 98%
Rattus norvegicus [26]
  inhibition in vivo at 3 mg/kg: 77%
Rattus norvegicus [27]
  inhibition in vivo at 3 mg/kg: 96%
Rattus norvegicus [14]
  Heart rate: 290 beats min-1
  Systolic blood pressure: 117 mmHg
Rattus norvegicus [15]
  Heart rate: 324 beats min-1
  Systolic blood pressure: 124 mmHg
Rattus norvegicus [16]; route oral
  inhibition in vivo at 30 mg/kg: 97%

## CC1C=C[C@@H](C)N1CC(=O)N=C(N)N (stereo in doubt; 2)
Rattus norvegicus [28]
  inhibition: Not siginificant
Rattus norvegicus [29]
  inhibition: inactive

## CC1C=C[C@@H](C)N1CC(=O)N=C(N)N.Cl.Cl (stereo in doubt; 11)
Rattus norvegicus [8]; route oral
  Inhibition: 45%
Rattus norvegicus [30]
  inhibition in vivo at 1 mg/kg: 100%
Rattus norvegicus [16]; route oral, 30 mg/kg
  Inhibition: 100%
Rattus norvegicus [31]
  inhibition in vivo at 1 mg/kg: 46%

## CC1C=C[C@@H](C)N1CCN=C(N)N (stereo partly specified)
Rattus norvegicus [1]
  inhibition: inactive
Rattus norvegicus [2]
  inhibition: inactive
